The text below walks through data of ChEMBL document CHEMBL3769360, “Phthalimido-thiazoles as building blocks and their effects on the growth and morphology of Trypanosoma cruzi” (Eur J Med Chem, 2016).

The test system of series [1] is Trypanosoma cruzi. Description: Trypanocidal activity against epimastigote form of Trypanosoma cruzi Dm28c after 11 days by neubauer chamber method. In kind it is functional. Particulars: 264 h.
A short description of series [2]: Cytotoxicity against BALB/c mouse splenocytes assessed as highest non-toxic concentration causing >90 % incorporation of [3H]-thymidine after 24 hrs by beta counting method. The class given is cell-based, Splenocyte. The note with it: read-out: MNTD90. Summed up: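 BALB/c mouse splenocytes at 5 × 10^6 cells/well in RPMI-1640 with 10% inactivated FBS. Compounds were dissolved in DMSO (10 mg/mL stock) and serially diluted to 1.0, 5.0, 10, 25, 50 and 100 (final), in triplicate. Controls were saponin and medium with DMSO. 3H-thymidine was added, then 24 h at 37 °C, 5% CO2, and beta counting. Untreated = 100%; >90% incorporation counted as nontoxic.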

Series [3] deals with Trypanosoma cruzi. As to the kind of experiment: Trypanocidal activity against trypamostigote form of Trypanosoma cruzi Y infected in African green monkey Vero cells after 24 hrs by neubauer chamber method. The class given is functional, organism-based. Summed up:
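Y strain trypomastigotes harvested from Vero cell supernatants, 4 × 10^5 cells/well, compounds in triplicate, benznidazole as positive control. Incubated 24 h at 37 °C, 5% CO2. Motile parasites counted in a Neubauer chamber; untreated wells = 100%. IC50 by nonlinear regression over at least seven concentrations.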

Series [4] is described as follows: Lipophilicity, log P of compound. The class given is physicochemical. The note with it: octanol/water.
Series [5] is described as follows: Selectivity index, ratio of MNTD90 for cytotoxicity against BALB/c mouse splenocytes to IC50 for trypamostigote form of Trypanosoma cruzi Y infected in African green monkey Vero cells. The class given is toxicity, cell-based. Particulars: read-out: Selectivity Index.
The subject of series [6] is Trypanosoma cruzi. Description: Induction of apoptosis in trypamostigote form of Trypanosoma cruzi Y assessed as necrotic cells at 25 uM after 24 hrs by Annexin V-FITC/propidium iodide staining based flow cytometry relative to untreated control. The class given is functional. The method in brief:
(§1)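 Trypomastigotes (1 × 10^7) incubated 24 h at 37 °C with or without compound. Then labelled with annexin V-FITC and propidium iodide using a kit per the manufacturer's instructions and analysed by flow cytometry. Two independent experiments, each concentration in duplicate; comparison against untreated cells.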

Series [7] concerns Trypanosoma cruzi. As to the kind of experiment: Induction of apoptosis in trypamostigote form of Trypanosoma cruzi Y assessed as late apoptotic cells at 25 uM after 24 hrs by Annexin V-FITC/propidium iodide staining based flow cytometry relative to untreated control. In kind it is functional. The method in brief:
as §1
In general terms: Flow cytometry measures light scatter and fluorescence of single cells or particles in a stream.

Structures are written as SMILES.

On to `O=C1c2ccccc2C(=O)N1Nc1nc(-c2ccc([N+](=O)[O-])cc2)cs1`, for which the IC50 in the series on Trypanosoma cruzi [1] worked out at 13.3 µM; in the series on Trypanosoma cruzi [3], 84.9 µM. Moreover, the MNTC at 24 h in series [2] was 2.7 µM.
On to `O=C1c2ccccc2C(=O)N1C/C=N/N=c1\scc(-c2ccc(Cl)cc2)n1-c1ccccc1`, for which the IC50 in the series with Trypanosoma cruzi [1] is 10.6 µM; in the series on Trypanosoma cruzi [3], 18.4 µM. Moreover, the MNTC at 24 h in series [2] is 211 µM.
Compound `O=C1c2ccccc2C(=O)N1Nc1nc(-c2ccc3ccccc3c2)cs1` showed a logP in series [4] of 4.98. In addition, the IC50 with Trypanosoma cruzi [1] amounted to 8 µM; in the series on Trypanosoma cruzi [3] it was 4.7 µM. Besides, the MNTC at 24 h in series [2] came to 269 µM.
For the compound `O=C1c2ccccc2C(=O)N1C/C=N/N=c1\scc(-c2ccc(-c3ccccc3)cc2)n1-c1ccccc1`, the IC50 in the series on Trypanosoma cruzi [1] was 44.2 µM; with Trypanosoma cruzi [3], 98 µM. Further, the MNTC at 24 h in series [2] turned out to be 194 µM.
As for `Cc1sc(NN2C(=O)c3ccccc3C2=O)nc1-c1ccc(Br)cc1`, the IC50 in the series with Trypanosoma cruzi [1] amounted to 13.9 µM; with Trypanosoma cruzi [3] it was 38.2 µM. Also, the MNTC at 24 h in series [2] is 2.4 µM.
Turning to `O=C1c2ccccc2C(=O)N1Nc1nc(-c2ccc(Cl)cc2Cl)cs1`, the IC50 worked out at 10.1 µM with Trypanosoma cruzi [1] and 22.7 µM in the series on Trypanosoma cruzi [3]. Moreover, in series [2], the MNTC at 24 h turned out to be 12.8 µM.
Consider `O=C1c2ccccc2C(=O)N1Nc1nc(-c2cccc([N+](=O)[O-])c2)cs1`, for which the IC50 was 43.2 µM in the series on Trypanosoma cruzi [1] and 91.1 µM in the series with Trypanosoma cruzi [3]. Further, the MNTC at 24 h in series [2] is 2.7 µM.
`O=C1c2ccccc2C(=O)N1Nc1nc(-c2ccc(-c3ccccc3)cc2)cs1` displayed a logP in series [4] of 5.66. The IC50 is 4 µM in the series on Trypanosoma cruzi [1] and 27.5 µM with Trypanosoma cruzi [3]. Besides, in series [2], the MNTC at 24 h was found to be 252 µM.
As to `O=C1c2ccccc2C(=O)N1Nc1nc(CCl)cs1`, the IC50 turned out to be 226 µM with Trypanosoma cruzi [1] and 54.4 µM in the series with Trypanosoma cruzi [3]. For the same compound, in series [2], the MNTC at 24 h is 17 µM. Besides, the selectivity ratio in series [5] worked out at 0.3.
For `O=C1c2ccccc2C(=O)N1C/C=N/N=c1\scc(-c2ccc([N+](=O)[O-])cc2)n1-c1ccccc1` the same measures were 12.2 µM, 3.2 µM, 207 µM and 64.6.
Compound `O=C1c2ccccc2C(=O)N1Nc1nc(-c2ccccc2)cs1` yielded a logP in series [4] of 3.98. Moreover, the results for the IC50 in the series with Trypanosoma cruzi [1] and in the series on Trypanosoma cruzi [3] were 70.2 µM and 108 µM, respectively. In addition, in series [2], the MNTC at 24 h stood at 3.1 µM.
Turning to `O=C1c2ccccc2C(=O)N1Nc1nc(-c2ccc(Cl)c(Cl)c2)cs1`, the figures for the IC50 in the series with Trypanosoma cruzi [1] and with Trypanosoma cruzi [3] were 69.3 µM and 88.8 µM, respectively. Besides, the MNTC at 24 h in series [2] came to 2.6 µM.
In the case of `O=C1c2ccccc2C(=O)N1C/C=N/N=c1\scc(-c2ccc(F)cc2)n1-c1ccccc1`, the MNTC at 24 h in series [2] is 219 µM. In the series with Trypanosoma cruzi [3], this compound showed an IC50 of 73.8 µM.
As to `O=C1c2ccccc2C(=O)N1Nc1nc(-c2ccc(Br)cc2)cs1`, the IC50 was found to be 14.8 µM in the series with Trypanosoma cruzi [1] and 89.8 µM with Trypanosoma cruzi [3]. Further, the MNTC at 24 h in series [2] amounted to 2.5 µM.
As for `O=C1c2ccccc2C(=O)N1C/C=N/N=c1/[nH]c(CCl)cs1`, the IC50 came to 85.7 µM with Trypanosoma cruzi [1] and 2.2 µM in the series on Trypanosoma cruzi [3]. Moreover, the MNTC at 24 h in series [2] worked out at 73.7 µM. Further, in series [5], the selectivity ratio turned out to be 33.5.
Consider `O=C1c2ccccc2C(=O)N1Nc1nc(-c2ccc(F)cc2)cs1`, for which the IC50 in the series with Trypanosoma cruzi [1] was determined as 26.5 µM; in the series on Trypanosoma cruzi [3], 52.1 µM. In addition, the MNTC at 24 h in series [2] worked out at 2.9 µM.
For `Cc1ccc(-c2csc(NN3C(=O)c4ccccc4C3=O)n2)cc1` the same measures were 70.4 µM, 107 µM and 14.9 µM.
On the same counts, the results for `O=C1c2ccccc2C(=O)N1Nc1nc(-c2ccc(Cl)cc2)cs1` are 30.6 µM, 86.2 µM and 2.8 µM.
As for `O=C1c2ccccc2C(=O)N1C/C=N/N=c1\scc(-c2ccc3ccccc3c2)n1-c1ccccc1`, the IC50 was determined as 11.9 µM with Trypanosoma cruzi [1] and 0.5 µM with Trypanosoma cruzi [3]. The MNTC at 24 h in series [2] was determined as 205 µM. Besides, in series [5], the selectivity ratio was found to be 410.
As to `O=C1c2ccccc2C(=O)N1C/C=N/N=c1\scc(-c2ccc(Cl)c(Cl)c2)n1-c1ccccc1`, in series [2], the MNTC at 24 h worked out at 197 µM.
On to `O=C1c2ccccc2C(=O)N1C/C=N/N=c1\scc(-c2ccccc2)n1-c1ccccc1`, for which the MNTC at 24 h in series [2] turned out to be 228 µM. The same compound registered an IC50 in the series with Trypanosoma cruzi [3] of 8.8 µM.
Regarding `Cc1ccc(-c2cs/c(=N\N=C\CN3C(=O)c4ccccc4C3=O)n2-c2ccccc2)cc1`, the IC50 turned out to be 57.8 µM in the series on Trypanosoma cruzi [1] and 33.3 µM in the series with Trypanosoma cruzi [3]. Besides, the MNTC at 24 h in series [2] amounted to 221 µM.
Turning to `COc1ccc(-c2cs/c(=N\N=C\CN3C(=O)c4ccccc4C3=O)n2-c2ccccc2)cc1`, the MNTC at 24 h in series [2] is 213 µM. In addition, 10 µM corresponded to half-maximal inhibition in the series on Trypanosoma cruzi [3] (IC50).
In the series on Trypanosoma cruzi [1], `O=C1c2ccccc2C(=O)N1C/C=N/NC(=S)Nc1ccccc1` yielded an IC50 of 36.9 µM. In series [2], the MNTC at 24 h was found to be 50 µM.
Regarding `O=C(Cn1ccnc1[N+](=O)[O-])NCc1ccccc1` [BENZNIDAZOLE], the Activity in the series on Trypanosoma cruzi [6] and in the series with Trypanosoma cruzi [7] was 56% in each case. In addition, the IC50 with Trypanosoma cruzi [3] amounted to 6.3 µM. Besides, the selectivity ratio in series [5] worked out at 15.2.
Take `COc1ccc(-c2csc(NN3C(=O)c4ccccc4C3=O)n2)cc1`: the results for the IC50 with Trypanosoma cruzi [1] and in the series with Trypanosoma cruzi [3] were 6.4 µM and 50.3 µM, respectively. Also, the MNTC at 24 h in series [2] is 14.2 µM.
In the case of `O=C1c2ccccc2C(=O)N1C/C=N/N=c1\scc(-c2ccc(Br)cc2)n1-c1ccccc1`, the MNTC at 24 h in series [2] was 96.6 µM. The compound also showed an IC50 in the series on Trypanosoma cruzi [3] of 9.7 µM.
As to `NC(=S)NN1C(=O)c2ccccc2C1=O`, the figures for the IC50 in the series with Trypanosoma cruzi [1] and with Trypanosoma cruzi [3] were 56.8 µM and 52 µM, respectively. Also, the MNTC at 24 h in series [2] was found to be 4.5 µM.

By IC50 is commonly meant the concentration needed to halve the response being measured. Broadly, the logP is a log measure of how a compound divides between an organic and an aqueous phase.
